In ChEMBL document CHEMBL1137342 (J Med Chem, 2006):

Legend:
[1] = molecular target: T1, Alpha-2A adrenergic receptor (Homo sapiens, UniProt P08913); experiment: Binding affinity to human cloned adrenergic alpha 2A receptor
T1 sequence (P08913 whole entry): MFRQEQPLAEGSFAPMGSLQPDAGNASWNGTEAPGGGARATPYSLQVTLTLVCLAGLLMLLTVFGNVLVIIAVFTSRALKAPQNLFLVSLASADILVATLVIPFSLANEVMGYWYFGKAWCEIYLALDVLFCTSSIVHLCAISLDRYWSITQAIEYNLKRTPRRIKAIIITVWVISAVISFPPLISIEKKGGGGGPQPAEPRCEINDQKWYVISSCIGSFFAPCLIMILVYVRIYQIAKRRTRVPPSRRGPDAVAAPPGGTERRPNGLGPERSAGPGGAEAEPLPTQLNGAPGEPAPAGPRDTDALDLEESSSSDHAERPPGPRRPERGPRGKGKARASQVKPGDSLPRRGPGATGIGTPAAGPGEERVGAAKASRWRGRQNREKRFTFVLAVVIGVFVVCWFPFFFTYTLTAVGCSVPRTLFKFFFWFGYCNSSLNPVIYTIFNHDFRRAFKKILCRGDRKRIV

[2] = molecular target: T2, Alpha-2B adrenergic receptor (Homo sapiens, UniProt P18089); experiment: Binding affinity to human cloned adrenergic alpha 2B receptor receptor
T2 sequence (P18089 whole entry): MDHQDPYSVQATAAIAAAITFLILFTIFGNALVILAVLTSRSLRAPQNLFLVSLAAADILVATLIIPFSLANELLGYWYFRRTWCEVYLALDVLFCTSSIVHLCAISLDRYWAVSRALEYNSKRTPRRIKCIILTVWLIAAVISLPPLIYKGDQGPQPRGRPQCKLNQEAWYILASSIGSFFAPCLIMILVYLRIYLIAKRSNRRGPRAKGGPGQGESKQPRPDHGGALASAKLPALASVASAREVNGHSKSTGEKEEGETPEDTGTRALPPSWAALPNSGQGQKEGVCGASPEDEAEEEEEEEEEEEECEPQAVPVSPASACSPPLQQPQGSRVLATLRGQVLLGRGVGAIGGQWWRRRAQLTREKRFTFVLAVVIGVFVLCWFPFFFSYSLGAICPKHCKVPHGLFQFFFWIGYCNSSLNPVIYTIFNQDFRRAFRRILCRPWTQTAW

D(4) dopamine receptor [3] = molecular target: T3, D(4) dopamine receptor (Homo sapiens, UniProt P21917); type: functional, cell-based, HEK293
T3 sequence (P21917 whole entry): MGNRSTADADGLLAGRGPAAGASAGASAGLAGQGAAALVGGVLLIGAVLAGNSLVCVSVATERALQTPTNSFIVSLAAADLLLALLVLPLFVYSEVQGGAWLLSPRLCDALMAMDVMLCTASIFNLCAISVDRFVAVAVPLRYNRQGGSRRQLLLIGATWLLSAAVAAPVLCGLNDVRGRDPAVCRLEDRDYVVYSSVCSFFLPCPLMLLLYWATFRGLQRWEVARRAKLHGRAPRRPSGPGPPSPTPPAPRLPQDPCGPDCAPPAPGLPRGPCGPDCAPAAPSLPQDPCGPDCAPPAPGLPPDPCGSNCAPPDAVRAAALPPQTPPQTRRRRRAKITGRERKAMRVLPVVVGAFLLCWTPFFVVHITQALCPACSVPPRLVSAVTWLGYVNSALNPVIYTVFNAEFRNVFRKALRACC

[4] = molecular target: T4, Alpha-2C adrenergic receptor (Homo sapiens, UniProt P18825); experiment: Binding affinity to human cloned adrenergic alpha 2C receptor receptor
T4 sequence (P18825 whole entry): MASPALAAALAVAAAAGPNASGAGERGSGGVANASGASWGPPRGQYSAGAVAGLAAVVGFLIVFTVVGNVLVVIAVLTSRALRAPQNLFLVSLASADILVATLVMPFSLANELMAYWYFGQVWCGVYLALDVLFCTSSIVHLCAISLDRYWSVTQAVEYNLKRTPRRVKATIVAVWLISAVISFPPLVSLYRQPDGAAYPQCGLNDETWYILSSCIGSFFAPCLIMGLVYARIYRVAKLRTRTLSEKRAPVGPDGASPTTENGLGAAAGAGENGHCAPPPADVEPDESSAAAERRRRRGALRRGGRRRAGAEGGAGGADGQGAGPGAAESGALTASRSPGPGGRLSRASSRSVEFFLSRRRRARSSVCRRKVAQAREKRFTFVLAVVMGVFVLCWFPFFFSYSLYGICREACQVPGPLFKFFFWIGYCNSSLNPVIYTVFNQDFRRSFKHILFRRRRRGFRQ

D(4) dopamine receptor [5] = molecular target: T3, D(4) dopamine receptor; experiment: Binding affinity to human cloned dopamine D4 receptor
D(1B) dopamine receptor = D(1B) dopamine receptor (Homo sapiens, UniProt P21918); experiment: Binding affinity to human cloned dopamine D5 receptor
D(2) dopamine receptor [6] = molecular target: D(2) dopamine receptor (Rattus norvegicus, UniProt P61169); experiment: Activity at rat dopamine D2L receptor expressed in HEK293 cells assessed as inhibition of forskolin-stimulated cAMP production; type: functional, cell-based
Procedure, shortened: (§1)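 HEK293 cells stably expressing rat D2L, grown in DMEM with 5% fetal clone serum, 5% bovine calf serum and puromycin. Confluent monolayers were treated with ligands diluted in EBSS buffer (pH 7.4) with 5 µM forskolin and 500 µM IBMX. The reaction was stopped with 3% TCA. cAMP was measured in duplicate by [3H]cAMP competition with adrenal binding protein (2-3 h, 4 °C).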

D(2) dopamine receptor [7] = molecular target: D(2) dopamine receptor (Homo sapiens, UniProt P14416); experiment: Binding affinity to human cloned dopamine D2 receptor
D(3) dopamine receptor = D(3) dopamine receptor (Homo sapiens, UniProt P35462); experiment: Binding affinity to human cloned dopamine D3 receptor
[8] = molecular target: D(2) dopamine receptor (Rattus norvegicus) (UniProt P61169); experiment: Intrinsic activity at rat dopamine D2L receptor expressed in HEK293 cells assessed as inhibition of forskolin-stimulated cAMP production relative to dopamine; type: functional, cell-based; procedure, shortened: as §1
D(1A) dopamine receptor [9] = molecular target: D(1A) dopamine receptor (Homo sapiens, UniProt P21728); experiment: Activity at human dopamine D1 receptor expressed in HEK293 cells assessed as stimulation of cAMP production; type: functional, cell-based
D(1A) dopamine receptor [10] = molecular target: D(1A) dopamine receptor (Sus scrofa, UniProt P50130); experiment: Displacement of [3H]SCH-23390 from dopamine D1-like receptor in porcine striata homogenate
Chain of D(1A) dopamine receptor (Sus scrofa, UniProt P50130) (P50130 whole entry): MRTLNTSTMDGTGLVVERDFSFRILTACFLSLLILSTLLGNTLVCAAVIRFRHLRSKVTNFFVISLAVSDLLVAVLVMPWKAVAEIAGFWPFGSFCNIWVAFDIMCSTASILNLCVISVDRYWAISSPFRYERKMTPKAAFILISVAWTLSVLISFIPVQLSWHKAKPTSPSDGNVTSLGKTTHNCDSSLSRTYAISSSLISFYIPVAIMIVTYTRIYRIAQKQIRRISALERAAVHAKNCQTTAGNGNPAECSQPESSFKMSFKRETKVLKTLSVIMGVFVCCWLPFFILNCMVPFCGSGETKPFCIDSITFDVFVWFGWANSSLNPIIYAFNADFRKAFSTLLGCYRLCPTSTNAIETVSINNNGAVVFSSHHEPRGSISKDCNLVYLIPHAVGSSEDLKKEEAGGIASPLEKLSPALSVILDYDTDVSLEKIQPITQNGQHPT

Chain of D(2) dopamine receptor (Rattus norvegicus, UniProt P61169) (P61169 whole entry): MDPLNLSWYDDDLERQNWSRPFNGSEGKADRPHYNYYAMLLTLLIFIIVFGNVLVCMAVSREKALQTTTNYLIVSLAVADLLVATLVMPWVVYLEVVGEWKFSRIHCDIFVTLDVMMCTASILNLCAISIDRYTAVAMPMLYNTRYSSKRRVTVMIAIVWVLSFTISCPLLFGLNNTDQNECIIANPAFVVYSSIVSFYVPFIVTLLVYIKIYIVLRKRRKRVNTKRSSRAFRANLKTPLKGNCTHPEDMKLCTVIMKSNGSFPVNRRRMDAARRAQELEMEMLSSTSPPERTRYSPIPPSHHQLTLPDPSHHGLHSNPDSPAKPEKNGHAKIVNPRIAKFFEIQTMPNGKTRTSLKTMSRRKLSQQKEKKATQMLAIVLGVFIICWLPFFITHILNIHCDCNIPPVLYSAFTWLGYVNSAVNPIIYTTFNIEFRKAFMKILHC
Chain of D(2) dopamine receptor (Rattus norvegicus) (P61169 whole entry): as above
Chain of D(1B) dopamine receptor (P21918 whole entry): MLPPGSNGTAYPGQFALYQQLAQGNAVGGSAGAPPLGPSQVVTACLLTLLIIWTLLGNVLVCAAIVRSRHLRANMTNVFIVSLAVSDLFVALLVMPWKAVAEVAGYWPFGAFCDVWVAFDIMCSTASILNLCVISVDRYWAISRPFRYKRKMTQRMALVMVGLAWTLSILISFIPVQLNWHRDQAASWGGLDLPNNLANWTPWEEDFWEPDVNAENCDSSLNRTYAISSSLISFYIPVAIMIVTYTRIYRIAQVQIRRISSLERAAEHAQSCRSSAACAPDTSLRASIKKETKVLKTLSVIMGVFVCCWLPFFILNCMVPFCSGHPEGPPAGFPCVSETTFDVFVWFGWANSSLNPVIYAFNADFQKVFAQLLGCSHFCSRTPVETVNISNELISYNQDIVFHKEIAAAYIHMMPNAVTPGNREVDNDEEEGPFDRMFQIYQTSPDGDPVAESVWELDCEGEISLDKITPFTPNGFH
Chain of D(1A) dopamine receptor (Homo sapiens, UniProt P21728) (P21728 whole entry): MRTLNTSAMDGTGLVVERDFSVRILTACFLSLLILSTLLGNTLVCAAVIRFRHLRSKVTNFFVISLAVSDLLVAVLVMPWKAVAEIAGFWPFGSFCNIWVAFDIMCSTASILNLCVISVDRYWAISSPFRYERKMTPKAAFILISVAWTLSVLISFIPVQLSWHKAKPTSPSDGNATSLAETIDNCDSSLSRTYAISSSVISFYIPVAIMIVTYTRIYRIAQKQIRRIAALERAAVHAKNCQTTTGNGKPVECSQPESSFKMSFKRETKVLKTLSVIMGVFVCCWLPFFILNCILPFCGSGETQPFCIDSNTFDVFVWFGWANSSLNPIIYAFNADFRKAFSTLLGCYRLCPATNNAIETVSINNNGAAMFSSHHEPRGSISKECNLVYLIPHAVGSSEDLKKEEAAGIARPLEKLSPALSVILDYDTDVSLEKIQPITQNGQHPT
Chain of D(2) dopamine receptor (Homo sapiens, UniProt P14416) (P14416 whole entry): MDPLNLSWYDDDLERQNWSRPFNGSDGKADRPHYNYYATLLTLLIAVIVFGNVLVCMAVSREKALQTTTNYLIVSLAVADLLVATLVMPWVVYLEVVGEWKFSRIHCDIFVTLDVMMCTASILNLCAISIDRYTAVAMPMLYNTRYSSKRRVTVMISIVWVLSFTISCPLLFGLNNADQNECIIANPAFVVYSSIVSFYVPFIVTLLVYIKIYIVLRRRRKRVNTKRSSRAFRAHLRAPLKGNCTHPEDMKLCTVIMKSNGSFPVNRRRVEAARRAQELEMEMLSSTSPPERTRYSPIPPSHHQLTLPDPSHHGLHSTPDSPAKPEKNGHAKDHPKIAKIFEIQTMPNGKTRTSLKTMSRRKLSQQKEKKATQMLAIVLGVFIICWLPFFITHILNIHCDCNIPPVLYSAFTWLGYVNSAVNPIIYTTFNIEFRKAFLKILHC
Chain of D(3) dopamine receptor (P35462 whole entry): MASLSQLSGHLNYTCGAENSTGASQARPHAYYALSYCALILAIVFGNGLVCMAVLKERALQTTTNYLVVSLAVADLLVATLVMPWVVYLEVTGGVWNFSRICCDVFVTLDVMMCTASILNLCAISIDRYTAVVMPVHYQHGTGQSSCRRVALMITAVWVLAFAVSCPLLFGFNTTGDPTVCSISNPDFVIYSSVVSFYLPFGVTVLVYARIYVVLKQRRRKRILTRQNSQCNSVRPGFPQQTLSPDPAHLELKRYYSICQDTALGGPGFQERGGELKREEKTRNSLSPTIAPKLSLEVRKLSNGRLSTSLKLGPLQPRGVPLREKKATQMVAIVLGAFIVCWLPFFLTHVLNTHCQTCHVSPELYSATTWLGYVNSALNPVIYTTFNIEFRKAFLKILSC

For Oc1cc2c(cc1O)C1c3ccccc3CNC1CO2 (racemic) [DOXANTHRINE], which Ki [1] is on record?
The Ki was 180 nM.

What about the Ki [2] of the same compound?
Its Ki is 10 nM.

And the EC50 (D(4) dopamine receptor [3])?
The EC50 was 110 nM.

And the Ki [4]?
Its Ki is 2 nM.

And the Ki (D(4) dopamine receptor [5])?
Its Ki is 90 nM.

And the Ki (D(1B) dopamine receptor)?
The Ki was 7 nM.

What about the EC50 (D(2) dopamine receptor [6]) of the same compound?
Its EC50 is > 10000 nM.

What about the Ki (D(2) dopamine receptor [7]) of the same compound?
The Ki was 1910 nM.

What about the Ki (D(3) dopamine receptor) of the same compound?
The Ki was 390 nM.

Oc1cc2c(cc1O)[C@@H]1c3ccccc3CN[C@H]1CO2 (single isomer, unassigned) was tested. Which EC50 (D(4) dopamine receptor [3]) did it give?
Its EC50 is 230 nM.

And the EC50 (D(2) dopamine receptor [6])?
The EC50 was > 10000 nM.

What does the source list for Oc1cc2c(cc1O)[C@H]1c3ccccc3CN[C@@H]1CO2 (single isomer, unassigned)?
EC50 (D(4) dopamine receptor [3]): 95 nM; EC50 (D(2) dopamine receptor [6]): > 10000 nM

NCCc1ccc(O)c(O)c1 was tested. Which Intrinsic activity [8] did it give?
Its Intrinsic activity is 100%.

CCCN1CCC[C@@H]2Cc3n[nH]cc3C[C@H]21 was tested. Which Intrinsic activity [8] did it give?
The Intrinsic activity was 95%.

Which EC50 (D(1A) dopamine receptor [9]) does the source give for CCCN1Cc2ccccc2C2c3cc(O)c(O)cc3OCC21 (racemic) here?
The EC50 was 1100 nM.

What about the Intrinsic activity [8] of the same compound?
Its Intrinsic activity is 92%.

What about the EC50 (D(4) dopamine receptor [3]) of the same compound?
The EC50 was 21 nM.

What about the Ki (D(1A) dopamine receptor [10]) of the same compound?
Its Ki is 330 nM.

And the EC50 (D(2) dopamine receptor [6])?
The EC50 was 1600 nM.

With Oc1cc2c(cc1O)[C@H]1c3ccccc3CN[C@@H]1CC2 as the compound, how does the Intrinsic activity [8] read?
The Intrinsic activity was 70%.
